Experiments:
[1] = tested on: K562; test: Reversal fold, ratio of doxorubicin IC50 for doxorubicin-resistant human K562 cells in absence of compound to doxorubicin IC50 for doxorubicin-resistant human K562 cells in presence of 1 uM of compound; assay type: functional
Summary of the method: (§1)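 K562/DOX cells seeded at 3000 cells/well and exposed to doxorubicin (0.001-10 µM) with or without modulator (0.1 or 1.0 µM; DMSO stocks diluted in complete medium) for 72 h at 37 °C, 5% CO2. Viability read by MTT (3 h, DMSO solubilization, 540 nm). Doxorubicin IC50 taken from plotted curves. RF = IC50 without modulator / IC50 with modulator. Quadruplicate cultures.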

[2] = target: P-glycoprotein (ABCB1) (Homo sapiens, UniProt P08183); test: Inhibition of P-glycoprotein in human doxorubicin-resistant K562 cells assessed as maximal increase of pirarubicin accumulation by spectrofluorometric analysis relative to control; assay type: cell-based; details: probe pirarubicin
Chain of P-glycoprotein (ABCB1) (P08183 whole entry): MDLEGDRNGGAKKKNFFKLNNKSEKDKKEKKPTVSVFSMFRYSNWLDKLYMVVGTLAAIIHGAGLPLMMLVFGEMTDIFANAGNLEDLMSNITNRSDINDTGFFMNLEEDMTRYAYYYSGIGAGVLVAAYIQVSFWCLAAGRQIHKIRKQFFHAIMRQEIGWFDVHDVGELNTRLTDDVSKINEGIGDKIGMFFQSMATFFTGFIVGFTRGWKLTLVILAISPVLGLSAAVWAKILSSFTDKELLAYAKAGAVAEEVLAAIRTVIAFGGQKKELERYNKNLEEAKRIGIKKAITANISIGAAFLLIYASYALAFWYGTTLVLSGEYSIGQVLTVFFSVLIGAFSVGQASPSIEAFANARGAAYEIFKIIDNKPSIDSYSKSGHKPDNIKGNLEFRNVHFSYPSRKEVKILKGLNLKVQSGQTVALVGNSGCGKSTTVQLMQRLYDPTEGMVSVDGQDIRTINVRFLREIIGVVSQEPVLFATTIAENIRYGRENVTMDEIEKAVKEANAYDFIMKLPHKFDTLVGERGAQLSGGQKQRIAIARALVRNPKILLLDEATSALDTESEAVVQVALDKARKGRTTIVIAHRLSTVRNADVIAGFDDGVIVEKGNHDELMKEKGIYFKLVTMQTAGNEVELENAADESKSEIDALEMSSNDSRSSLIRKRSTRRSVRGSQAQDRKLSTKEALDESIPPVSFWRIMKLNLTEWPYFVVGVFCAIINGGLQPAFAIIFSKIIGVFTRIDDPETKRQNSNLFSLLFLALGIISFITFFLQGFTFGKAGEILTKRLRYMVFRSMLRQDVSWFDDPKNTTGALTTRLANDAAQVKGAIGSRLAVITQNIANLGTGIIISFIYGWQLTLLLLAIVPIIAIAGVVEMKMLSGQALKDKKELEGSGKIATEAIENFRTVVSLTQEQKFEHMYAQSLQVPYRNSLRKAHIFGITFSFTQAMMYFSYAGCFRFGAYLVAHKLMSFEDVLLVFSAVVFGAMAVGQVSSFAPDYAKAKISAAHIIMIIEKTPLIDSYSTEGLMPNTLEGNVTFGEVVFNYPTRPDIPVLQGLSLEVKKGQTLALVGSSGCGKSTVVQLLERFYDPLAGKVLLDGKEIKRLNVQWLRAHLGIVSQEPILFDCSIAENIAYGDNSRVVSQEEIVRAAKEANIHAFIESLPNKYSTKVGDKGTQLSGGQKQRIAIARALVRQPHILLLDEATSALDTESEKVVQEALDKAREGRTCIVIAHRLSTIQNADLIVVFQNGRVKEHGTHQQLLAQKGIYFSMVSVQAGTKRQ

[3] = target: ATP-dependent translocase ABCB1 (Homo sapiens, UniProt P08183); test: Inhibition of P-glycoprotein in human doxorubicin-resistant K562 cells assessed as half maximal increase of pirarubicin accumulation by spectrofluorometric analysis; assay type: cell-based
Chain of ATP-dependent translocase ABCB1 (P08183 whole entry): as above

[4] = tested on: K562; test: Reversal fold, ratio of doxorubicin IC50 for doxorubicin-resistant human K562 cells in absence of compound to doxorubicin IC50 for doxorubicin-resistant human K562 cells in presence of 0.1 uM of compound; assay type: functional; summary of the method: as §1
[5] = tested on: K562; test: Cytotoxicity against human doxorubicin-resistant K562 cells at 1 uM after 72 hrs by MTT assay; assay type: cell-based; details: k562, 72 h
Summary of the method: (§2)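 Intrinsic cytotoxicity of compound alone (no doxorubicin) tested at 1.0 µM on K562 and K562/DOX cells. Cells in exponential growth (3-5 × 10^5 cells/mL) seeded at 3000 cells/well and incubated 72 h at 37 °C, 5% CO2. MTT added for a further 3 h, formazan dissolved in DMSO, absorbance read at 540 nm. Quadruplicate cultures.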

[6] = tested on: K562; test: Cytotoxicity against human K562 cells at 1 uM after 72 hrs by MTT assay; assay type: cell-based; details: k562, 72 h; summary of the method: as §2

Emax [2] [%] | IC50 [3] [µM] | Structure (SMILES) | Ratio IC50 [1] | Ratio IC50 [4] | Activity [5] | Activity [6]
81 | 0.32 | COc1cc(/C=C/C(=O)O[C@H]2CC[C@H](N(C)[C@H]3CC[C@H](OC(=O)c4cc(OC)c(OC)c(OC)c4)CC3)CC2)cc(OC)c1OC | 9.2 |  |  | 
91 | 0.29 | COc1cc(C#CC(=O)O[C@H]2CC[C@H](N(C)[C@H]3CC[C@@H](OC(=O)C4c5ccccc5-c5ccccc54)CC3)CC2)cc(OC)c1OC (mixture of isomers) |  |  |  | 
89 | 0.08 | COc1ccc(C(C#N)(CCC(=O)O[C@H]2CC[C@@H](N(C)[C@H]3CC[C@H](OC(=O)/C=C/c4cc(OC)c(OC)c(OC)c4)CC3)CC2)C(C)C)cc1OC (mixture of isomers) | 10.7 | 3 | Non-toxic | Non-toxic
98 | 0.08 | COc1cc(C#CC(=O)O[C@H]2CC[C@H](N(C)[C@H]3CC[C@@H](OC(=O)c4cc(OC)c(OC)c(OC)c4)CC3)CC2)cc(OC)c1OC (mixture of isomers) | 1.5 | 1.6 | Non-toxic | Non-toxic
99 | 0.15 | COc1cc(/C=C/C(=O)O[C@H]2CC[C@H](N(C)[C@H]3CC[C@@H](OC(=O)C4c5ccccc5-c5ccccc54)CC3)CC2)cc(OC)c1OC (mixture of isomers) |  |  |  | 
99 | 0.15 | COc1ccc(C(C#N)(CCC(=O)O[C@H]2CC[C@@H](N(C)[C@H]3CC[C@@H](OC(=O)/C=C/c4cc(OC)c(OC)c(OC)c4)CC3)CC2)C(C)C)cc1OC (some centres undefined) |  |  |  | 
94 | 0.075 | COc1cc(/C=C/C(=O)O[C@H]2CC[C@H](N(C)[C@H]3CC[C@H](OC(=O)C4c5ccccc5-c5ccccc54)CC3)CC2)cc(OC)c1OC | 2.9 | 2 | Non-toxic | Non-toxic
81 | 0.08 | COc1cc(/C=C/C(=O)O[C@H]2CC[C@@H](N(C)[C@H]3CC[C@H](OC(=O)C4c5ccccc5-c5ccccc54)CC3)CC2)cc(OC)c1OC (mixture of isomers) | 5 | 2.3 | Non-toxic | Non-toxic
85 | 0.092 | COc1cc(/C=C/C(=O)O[C@H]2CC[C@H](N(C)[C@H]3CC[C@@H](OC(=O)c4cc(OC)c(OC)c(OC)c4)CC3)CC2)cc(OC)c1OC (mixture of isomers) | 7.7 |  |  | 
94 | 0.12 | COc1ccc(C(C(=O)O[C@H]2CC[C@@H](N(C)[C@H]3CC[C@@H](OC(=O)C#Cc4cc(OC)c(OC)c(OC)c4)CC3)CC2)c2ccc(OC)cc2)cc1 (mixture of isomers) |  |  |  | 
99 | 0.02 | COc1ccc(C(C(=O)O[C@H]2CC[C@@H](N(C)[C@H]3CC[C@H](OC(=O)C#Cc4cc(OC)c(OC)c(OC)c4)CC3)CC2)c2ccc(OC)cc2)cc1 (mixture of isomers) |  |  |  | 
77 | 0.5 | COc1cc(C#CC(=O)O[C@H]2CC[C@H](N(C)[C@H]3CC[C@H](OC(=O)C4c5ccccc5-c5ccccc54)CC3)CC2)cc(OC)c1OC |  |  |  | 
80 | 0.03 | COc1cc(/C=C/C(=O)O[C@H]2CC[C@@H](N(C)[C@H]3CC[C@@H](OC(=O)c4cc(OC)c(OC)c(OC)c4)CC3)CC2)cc(OC)c1OC | 9.8 |  |  | 
70 |  | COc1ccc(C(C#N)(CCCNCc2c3ccccc3cc3ccccc23)C(C)C)cc1OC (centres undefined) |  |  |  | 
99 | 0.07 | COc1cc(C#CC(=O)O[C@H]2CC[C@H](N(C)[C@H]3CC[C@H](OC(=O)c4cc(OC)c(OC)c(OC)c4)CC3)CC2)cc(OC)c1OC | 1.9 | 0.6 | Non-toxic | Non-toxic
99 | 0.14 | COc1ccc(C(C#N)(CCC(=O)O[C@H]2CC[C@H](N(C)[C@H]3CC[C@H](OC(=O)/C=C/c4cc(OC)c(OC)c(OC)c4)CC3)CC2)C(C)C)cc1OC (some centres undefined) |  |  |  | 
76 | 0.13 | COc1ccc(C(C(=O)O[C@H]2CC[C@H](N(C)[C@H]3CC[C@@H](OC(=O)C#Cc4cc(OC)c(OC)c(OC)c4)CC3)CC2)c2ccc(OC)cc2)cc1 (mixture of isomers) |  |  |  | 
90 | 0.18 | COc1cc(/C=C/C(=O)O[C@H]2CC[C@@H](N(C)[C@H]3CC[C@@H](OC(=O)C4c5ccccc5-c5ccccc54)CC3)CC2)cc(OC)c1OC |  |  |  | 
96 | 0.12 | COc1cc(C#CC(=O)O[C@H]2CC[C@@H](N(C)[C@H]3CC[C@H](OC(=O)C4c5ccccc5-c5ccccc54)CC3)CC2)cc(OC)c1OC (mixture of isomers) |  |  |  | 
99 | 0.07 | COc1cc(C#CC(=O)O[C@H]2CC[C@@H](N(C)[C@H]3CC[C@@H](OC(=O)c4cc(OC)c(OC)c(OC)c4)CC3)CC2)cc(OC)c1OC | 4.5 | 2.3 | Non-toxic | Non-toxic
76 | 1.1 | COc1cc(CCC(=O)O[C@H]2CC[C@@H](N(C)[C@H]3CC[C@@H](OC(=O)c4cc(OC)c(OC)c(OC)c4)CC3)CC2)cc(OC)c1OC |  |  |  | 
74 | 0.14 | COc1ccc(C(C(=O)O[C@H]2CC[C@H](N(C)[C@H]3CC[C@H](OC(=O)C#Cc4cc(OC)c(OC)c(OC)c4)CC3)CC2)c2ccc(OC)cc2)cc1 |  |  |  | 
77 | 0.35 | COc1cc(CCC(=O)O[C@H]2CC[C@@H](N(C)[C@H]3CC[C@H](OC(=O)c4cc(OC)c(OC)c(OC)c4)CC3)CC2)cc(OC)c1OC (mixture of isomers) |  |  |  | 
98 | 0.012 | COc1cc(/C=C/C(=O)O[C@H]2CC[C@@H](N(C)[C@H]3CC[C@H](OC(=O)c4cc(OC)c(OC)c(OC)c4)CC3)CC2)cc(OC)c1OC | 20.3 |  |  | 
99 | 0.02 | COc1cc(C#CC(=O)O[C@H]2CC[C@@H](N(C)[C@H]3CC[C@H](OC(=O)c4cc(OC)c(OC)c(OC)c4)CC3)CC2)cc(OC)c1OC (mixture of isomers) | 8.5 | 2 | Non-toxic | Non-toxic
88 | 0.24 | COc1ccc(C(C#N)(CCC(=O)O[C@H]2CC[C@H](N(C)[C@H]3CC[C@@H](OC(=O)/C=C/c4cc(OC)c(OC)c(OC)c4)CC3)CC2)C(C)C)cc1OC (mixture of isomers) |  |  |  | 
76 | 0.61 | COc1cc(CCC(=O)O[C@H]2CC[C@H](N(C)[C@H]3CC[C@H](OC(=O)c4cc(OC)c(OC)c(OC)c4)CC3)CC2)cc(OC)c1OC |  |  |  | 
75 | 0.63 | COc1cc(CCC(=O)O[C@H]2CC[C@H](N(C)[C@H]3CC[C@@H](OC(=O)c4cc(OC)c(OC)c(OC)c4)CC3)CC2)cc(OC)c1OC (mixture of isomers) |  |  |  | 
89 | 0.05 | COc1cc(C#CC(=O)O[C@H]2CC[C@@H](N(C)[C@H]3CC[C@@H](OC(=O)C4c5ccccc5-c5ccccc54)CC3)CC2)cc(OC)c1OC |  |  |  | 
